Bioassay records deposited in PubChem by several laboratories.
NR2E3 ag-1 = NR2E3 (human) agonism; 320,000 compounds, 0.12% hits; AID 2300; inhibition of corepressor binding, % at 4.78 µM; GST-NR2E3/biotin-RetCOR TR-FRET, 1536-well;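 active means percent inhibition above the cutoff of mean plus 3 SD of all tested compounds, set per screening campaign, cut at about 20% in these data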
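System: GST-tagged NR2E3 plus biotinylated RetCOR corepressor; Amount: 1.35 nM GST-tagged NR2E3 final; Dosing: single nominal compound dose of 4.8 µM; Schedule: 5 h incubation at 4 °C; Technique: TR-FRET with europium anti-GST and streptavidin-D2, 340 nm excitation; Controls: biotin wells as high control, 0.6% DMSO wells as low control.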
NR1D1 modulator = modulators of human Rev-erb alpha DNA binding; P20393; Rev-erbα–FITC-DNA binding, fluorescence polarization, 90 min; activity, % at 10 µM; 370,000 compounds, 0.79% hits;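 active means activity above about 14%, limit read from the data; passing the limit was not always enough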
Target sequence (P20393 whole entry, looked up): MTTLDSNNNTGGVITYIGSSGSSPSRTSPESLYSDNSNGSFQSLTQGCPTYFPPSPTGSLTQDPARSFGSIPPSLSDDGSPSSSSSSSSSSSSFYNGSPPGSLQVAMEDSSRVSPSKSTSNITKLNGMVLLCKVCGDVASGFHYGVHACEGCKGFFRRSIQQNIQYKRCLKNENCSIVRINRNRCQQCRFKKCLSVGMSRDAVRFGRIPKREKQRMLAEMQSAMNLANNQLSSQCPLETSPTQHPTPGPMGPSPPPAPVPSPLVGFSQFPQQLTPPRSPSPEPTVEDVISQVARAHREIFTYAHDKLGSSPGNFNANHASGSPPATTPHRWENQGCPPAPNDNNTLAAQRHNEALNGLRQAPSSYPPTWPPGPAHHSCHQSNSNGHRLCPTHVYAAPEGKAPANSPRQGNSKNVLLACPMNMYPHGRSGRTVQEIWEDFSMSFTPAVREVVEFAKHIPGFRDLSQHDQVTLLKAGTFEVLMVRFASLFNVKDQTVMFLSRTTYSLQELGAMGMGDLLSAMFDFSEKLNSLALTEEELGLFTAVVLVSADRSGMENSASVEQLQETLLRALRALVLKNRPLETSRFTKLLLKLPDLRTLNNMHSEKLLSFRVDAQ
PG9 Ab binder = binds the HIV-1 gp120 antibody PG9; 360,000 compounds, 0.43% hits; AID 624416; inhibition, % at 6.7 µM; TR-FRET gp120-PG9 antibody binding; in the data active means inhibition above about 8.5%
NR2E3 ag-2 = agonists of human NR2E3 nuclear receptor. CHO-S Gal4-NCOR/VP16-NR2E3 two-hybrid, luciferase. Q9Y5X4. 360,000 compounds, 0.35% hits. inhibition of corepressor binding, % at 3.98 µM;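 active means inhibition above the mean of all tested compounds plus 3 SD, cut at about 70% in these data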;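 further: higher means lower luciferase signal from less NR2E3 corepressor binding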
NR1D1 mod conf = Rev-erb alpha (human) modulation, hit confirmation; shares compounds with NR1D1 modulator; Rev-erb alpha FITC-DNA binding, fluorescence polarization, 90 min; activation, % at 25 µM; 3,000 compounds, 61% hits; AID 1259319;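 active means activation at or above a set limit, or at least 3 SD above the negative control mean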
RORg DNA counter = affects RORgamma DNA binding in a Rev-erb alpha counter-screen; 910 compounds, 8% hits; IC50, µM; purified RORgamma protein-FITC-DNA binding, fluorescence polarization; shares compounds with NR1D1 modulator;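 active means Compounds whose fitted half-maximal concentration for disrupting protein-DNA binding is below 10 micromolar; the record names Rev-erb in its text, so the target is in doubt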
Each line names hits and unclear results; the compound was inactive in the other large screens (follow-up assays come after a bar, where shown). In the library only some 1.4% were active in any assay of this set; here they are far more common.

COc1ccc2cc(-c3cn(C(=O)N(c4ccccc4)c4ccccc4)nn3)ccc2c1	none (no result: NR2E3 ag-1, PG9 Ab binder, NR2E3 ag-2)
CN(C)c1ccc(N=Nc2ccccc2C(=O)OCC(=O)N2CCCCCC2)cc1	NR1D1 modulator 26.8 | NR1D1 mod conf 34.8 | RORg DNA counter inactive
CCOC(=O)[C@@]12CCCC3=C1N(CCC3)C(=O)[C@H]2CC(=O)NCc1ccccc1	none (no result: NR2E3 ag-1, PG9 Ab binder, NR2E3 ag-2)
N#Cc1c(-c2ccccc2Cl)cc(-c2ccccc2)nc1Br	NR1D1 modulator 32 | NR1D1 mod conf 22
FC(F)(F)c1ccccc1Cc1c(C2CCCCC2)nc2ccc(Cl)cn12	none (no result: NR2E3 ag-1)
COc1ccc(C(=O)Nc2ccc(N3CCN(c4ccc(OC)cc4)CC3)c(C#N)c2)cc1	NR1D1 modulator 84 | NR1D1 mod conf 56
Cc1ccc(C(=O)CSc2ncnc3sc4c(c23)CCC(C)C4)cc1 (stereo not drawn)	NR1D1 modulator 68 (no result: NR2E3 ag-1) | NR1D1 mod conf 24
COc1ccc2oc(C(=O)OCC(=O)/C(C#N)=C(\C)N)c(C)c2c1	NR1D1 modulator 20 | NR1D1 mod conf inactive
COc1cc(NC(=O)c2n[nH]c(=O)c3ccccc23)cc(OC)c1	NR1D1 modulator 26 | NR1D1 mod conf 20
Cc1n[nH]c(C)c1CCNC(=O)C1CCC(=O)N(Cc2ccccc2F)C1 (stereo not drawn)	NR1D1 modulator 17 | NR1D1 mod conf inactive
COc1ccc(C2=NS(=O)(=O)N(C)C(C(=O)Nc3ccc4c(c3)OCO4)=C2)cc1	none
N#Cc1c(-c2ccccc2Cl)cc(C2CC2)nc1N	none
C#CCN1CC(N(C)CCCO)CS1(=O)=O (stereo not drawn)	none (no result: NR2E3 ag-1, PG9 Ab binder, NR2E3 ag-2)
c1nc(NC[C@@H]2CCCO2)c2cc(-c3ccc4c(c3)OCO4)ccc2n1	none (no result: NR2E3 ag-1, PG9 Ab binder, NR2E3 ag-2)
COCCN(C(=O)COc1ccc(Cl)cc1)c1nnc(-c2cccnc2)s1	NR1D1 modulator 24.2 | NR1D1 mod conf inactive
CC(=O)Nc1ccc(-c2ccnc(-c3ccc(NC(C)=O)cc3)n2)cc1	NR1D1 modulator 20.1 | NR1D1 mod conf inactive
CN(C)c1ccc(N=Nc2ccccc2C(=O)OCC(=O)N2CCCC2)cc1	NR1D1 modulator 36.2 | NR1D1 mod conf 40.1 | RORg DNA counter 1.25
Cc1ccccc1NC(=O)Nc1ccc2c(c1)C(=O)N(C)[C@H]1CC[C@H](CC(=O)NCC3CC3)O[C@@H]1CO2	NR1D1 modulator 30 (no result: NR2E3 ag-1, PG9 Ab binder, NR2E3 ag-2) | NR1D1 mod conf 14
COc1ccc(-c2c(C)nc(N)nc2-c2ccc(OCc3ccc(C)cc3)cc2O)cc1OC	NR1D1 modulator 123 | NR1D1 mod conf 85 | RORg DNA counter inactive
O=C(CSc1nnc(-c2cccs2)n1-c1cccc(Cl)c1)c1cccc2c1OCCO2	NR1D1 modulator 79 | NR1D1 mod conf 85 | RORg DNA counter inactive
O=c1c2ccccc2ncn1-c1ccc(Cl)c(Cl)c1	NR1D1 modulator 30 | NR1D1 mod conf 37 | RORg DNA counter inactive
CC(NC(=S)NC1CCCCC1)c1ccccc1 (stereo not drawn)	none
COC(=O)c1ccc2nc(C3CCCCC3)c(Cc3ccccc3C(F)(F)F)n2c1	NR1D1 modulator 18 (no result: NR2E3 ag-1) | NR1D1 mod conf 12
O=C(Nc1ccnc(-c2cccnc2)n1)c1ccc(Cl)cc1	NR1D1 modulator 45 | NR1D1 mod conf 41 | RORg DNA counter inactive
COCCNC(=O)[C@]1(C#N)CC(=O)N(C)[C@@H]1c1ccccc1	none (no result: NR2E3 ag-1, PG9 Ab binder, NR2E3 ag-2)
COc1ccc(N2C(=O)c3n[nH]c(C)c3C2c2cccc(C(F)(F)F)c2)cc1 (stereo not drawn)	none (no result: NR2E3 ag-1, NR2E3 ag-2)
Oc1c(Cl)cc(Cl)c(Cl)c1CN1CCOCC1	none (no result: NR2E3 ag-1)
Nc1ncc2c(n1)-c1cc(Cl)ccc1SC2	NR1D1 modulator 34 | NR1D1 mod conf inactive
CCCCCN1CCCCC(NC(=O)c2cc(OC)c(OC)c(OC)c2)C1=O (stereo not drawn)	none (no result: NR2E3 ag-1, PG9 Ab binder, NR2E3 ag-2)
O=C(c1ccc(Cl)cc1)c1cnc(-c2ccccc2)s1	none (no result: NR2E3 ag-1)
CCN(CC)C(=O)C1=C(C)N(CCCN2CCCC2=O)C(=O)C(CC(=O)NC2CCCC2)C1 (stereo not drawn)	none (no result: NR2E3 ag-1)
O=C(CSc1nc2ccccc2c(=O)n1-c1ccc(F)cc1)Nc1ccc(Cl)c(S(=O)(=O)N2CCOCC2)c1	NR1D1 modulator 63 | NR1D1 mod conf 33 | RORg DNA counter inactive
COC(=O)[C@]12C[C@H](CC(=O)NCCc3ccccc3OC)C(=O)N(Cc3ccc(Cl)cc3Cl)C1=C[C@H](C(C)(C)C)O[C@@H]2C	none (no result: NR2E3 ag-1, PG9 Ab binder, NR2E3 ag-2)
